Measured values from ChEMBL document CHEMBL1124944, “Synthesis and in vitro evaluation of some modified 4-thiopyrimidine nucleosides for prevention or reversal of AIDS-associated neurological disorders” (J Med Chem, 1990).

Legend:
[1] = Ratio of PNS to the PN (Partition coefficient ratio between thio analogue to its oxo analogue)
In short: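 Partitioning was between equal volumes of 1-octanol and 100 mM sodium phosphate pH 7.0. Phases were separated by centrifugation and each phase was quantified by UV absorbance at a wavelength chosen from spectra. The ratio is the thio analogue's partition coefficient over that of its oxo parent.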

[2] = system: CCRF-CEM; assay: Concentration of the drug resulting in 50% reduction of the viral cytopathic effect against HIV-1 replication in CEM cells.; assay type: functional, cell-based; settings: Homo sapiens
In short: (§1)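 NCI cytoprotection screen: HIV added at low amounts to T4 lymphoid cells (MT-2 or CEM), allowing at least two complete replication cycles to produce cell killing. […] An AZT-treated positive control was run alongside under identical conditions.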

[3] = system: CCRF-CEM; assay: Concentration of the drug resulting in 50% growth inhibition of normal, uninfected cells against HIV-1 replication in CEM cells.; assay type: functional, cell-based; settings: Homo sapiens; in short: as §1
[4] = system: MT2; assay: Concentration of the drug resulting in 50% reduction of the viral cytopathic effect against HIV-1 replication in MT-2 cells.; assay type: functional, cell-based; settings: Homo sapiens; in short: as §1
[5] = system: MT2; assay: Concentration of the drug resulting in 50% growth inhibition of normal, uninfected cells against HIV-1 replication in MT-2 cells.; assay type: functional, cell-based; settings: Homo sapiens; in short: as §1
[6] = target: Deoxycytidine kinase (Homo sapiens, UniProt P27707); assay: Inhibitory affect against rabbit deoxycytidine kinase and represented as molt/4F kinase.; set-up: species or system Oryctolagus cuniculus; settings: target entry is the homologue from another species
Sequence of Deoxycytidine kinase (P27707 whole entry): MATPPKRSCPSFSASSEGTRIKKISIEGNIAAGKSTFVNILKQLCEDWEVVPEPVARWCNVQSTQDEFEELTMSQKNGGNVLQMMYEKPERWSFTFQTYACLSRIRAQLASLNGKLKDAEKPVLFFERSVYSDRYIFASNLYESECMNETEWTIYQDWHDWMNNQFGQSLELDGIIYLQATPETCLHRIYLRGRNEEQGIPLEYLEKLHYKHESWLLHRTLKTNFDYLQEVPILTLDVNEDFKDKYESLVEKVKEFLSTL

SMILES	P ratio [1]	EC50 [2]	EC50 [4]	Ki [6]	IC50 [3]	IC50 [5]
O=c1[nH]c(=S)ccn1[C@H]1CC[C@@H](CO)O1	1.56					
Cc1cn([C@H]2C=C[C@@H](CO)O2)c(=O)[nH]c1=O [STAVUDINE]		0.8 µM	2 µM		235 µM	71 µM
O=c1[nH]c(=S)ccn1[C@H]1C=C[C@@H](CO)O1	1.23					
Nc1ccn([C@H]2C=C[C@@H](CO)O2)c(=O)n1				4600 µM		

More lines, main results first:

P ratio [1]	EC50 [2]	EC50 [4]	Ki [6]	SMILES	IC50 [3]	IC50 [5]
6.41	31 µM	39 µM		Cc1cn([C@H]2CC[C@@H](CO)O2)c(=O)[nH]c1=S	93 µM	90 µM
	0.00032 µM	0.18 µM		Cc1cn([C@H]2C[C@H](N=[N+]=[N-])[C@@H](CO)O2)c(=O)[nH]c1=O [ZIDOVUDINE]	> 100 µM	> 970 µM
6.99				Cc1cn([C@H]2C[C@H](N=[N+]=[N-])[C@@H](CO)O2)c(=O)[nH]c1=S		
5.39	39 µM	27 µM		Cc1cn([C@H]2C=C[C@@H](CO)O2)c(=O)[nH]c1=S	> 430 µM	> 80 µM
